The subject of one experiment is SK-OV-3. The experiment is described as follows: Cytotoxicity against human SKOV3 cells after 48 hrs by MTT assay. Format: functional, cell-based. The settings on record: SK-OV-3, 48 h. The method in brief:
(§1)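 Cells in DMEM with 10% FBS were plated at 2 × 10^4 per well and left overnight, then treated for 48 h at 0.6–20 µM (six concentrations) from 10 mM DMSO stocks. MTT was added for 2 h, and formazan was dissolved in DMSO and read at 570 nm. Viability was expressed as % of control, with IC50 taken from dose-response curves. Results are mean ± SD of three independent experiments.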
In general terms: Tetrazolium assays rely on reduction of a dye to a coloured formazan, in cell work by metabolically active cells.

In another experiment the test system is HeLa. The experiment is described as follows: Cytotoxicity against human HeLa cells after 48 hrs by MTT assay. It is filed as functional, cell-based. Summed up: as §1
For another experiment, the system named is HaCaT. The experiment is described as follows: Cytotoxicity against human HaCaT cells after 48 hrs by MTT assay. It is filed as cell-based. The method in brief: as §1
For a further experiment, the system named is MDA-MB-231. In words: Cytotoxicity against human MDA-MB-231 cells after 48 hrs by MTT assay. Format: functional, cell-based. The conditions noted are these: MDA-MB-231, 48 h. Summed up: as §1
Experiment [1] can be described thus: Cytotoxicity against human CCD39Lu cells after 48 hrs by MTT assay. It is filed as cell-based. The method in brief: as §1
In a further experiment the test system is A-431. The experiment is described as follows: Cytotoxicity against human A431 cells after 48 hrs by MTT assay. Format: functional, cell-based. The settings on record: A-431, 48 h. The method in brief:
as §1

A further experiment concerns A549. In words: Cytotoxicity against human A549 cells after 48 hrs by MTT assay. Format: functional, cell-based. The settings on record: A549, 48 h.
Experiment [2] in a line: Inhibition of porcine tubulin polymerization after 1 hr by spectrophotometric analysis. Also on record: species or system Sus scrofa. The method in brief:
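Polymerization was started by shifting from 4 °C to 37 °C, and absorbance was followed at 37 °C for 60 min. The vehicle served as control.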

In another experiment the test system is MCF7. The experiment is described as follows: Cytotoxicity against human MCF7 cells after 48 hrs by MTT assay. Format: functional, cell-based. The settings on record: MCF7, 48 h. The method in brief: as §1

The record followed here is ChEMBL document CHEMBL4145466, “Design, synthesis, and biological evaluation of novel combretastatin A-4 thio derivatives as microtubule targeting agents” (Eur J Med Chem, 2018).

Usually IC50 stands for the midpoint of a concentration-inhibition curve.

SMILES strings stand for the structures.

Turning to `COc1ccc(-c2c(-c3cc(Br)c(OC)c(OC)c3)ncn2C)cc1SC`, the IC50 (with SK-OV-3; in the experiment on HeLa; in the experiment on HaCaT; in the experiment with MDA-MB-231; in experiment [1]; in the experiment on A-431) was greater than 20 µM in each case. Besides, the IC50 with A549 was greater than 20 µM; in experiment [2] it was greater than 10 µM; in the experiment on MCF7, 5.24 µM.
With `COc1cc(-c2ncn(C)c2-c2cc(Br)c(SC)c(OC)c2)cc(OC)c1OC`, the IC50 was greater than 20 µM in the experiment on SK-OV-3; 8.18 µM in the experiment on HeLa; greater than 20 µM in the experiment on HaCaT; greater than 20 µM in the experiment with MDA-MB-231; 6.13 µM in [1]; 16.6 µM in the experiment with A-431. Besides, the IC50 with A549 is greater than 20 µM; in experiment [2] it was greater than 10 µM; in the experiment on MCF7, 2.51 µM.
For the molecule `COc1cc(-c2ncn(C)c2-c2ccccc2SC)cc(OC)c1OC`, the IC50 (with SK-OV-3; in the experiment on HeLa; in the experiment with HaCaT; with MDA-MB-231; in experiment [1]; in the experiment on A-431) was greater than 20 µM in each case. In addition, the IC50 in the experiment with A549 was greater than 20 µM; in [2], greater than 10 µM; in the experiment with MCF7, 2.29 µM.
For the molecule `COc1cc(/C=C\c2cccc(OC)c2SC)cc(OC)c1OC`, the IC50 in the experiment on SK-OV-3 is 14.5 µM; in the experiment on HeLa, 6.18 µM; in the experiment on HaCaT, 9.56 µM; in the experiment on MDA-MB-231, 11.7 µM; in experiment [1] it was greater than 20 µM; in the experiment with A-431 it was 3.61 µM. The IC50 with A549 is greater than 20 µM; in [2], greater than 10 µM; with MCF7 it was 0.65 µM.
With `COc1cc(/C=C\c2ccccc2SC)cc(OC)c1OC`, the IC50 in the experiment with SK-OV-3 was 14.1 µM; in the experiment on HeLa, 11.7 µM; in the experiment with HaCaT, 12.8 µM; in the experiment on MDA-MB-231 it was 14.2 µM; in experiment [1] it was greater than 20 µM; in the experiment with A-431, 8.22 µM. For the same molecule, the figures for the IC50 (in the experiment on A549; in [2]; in the experiment on MCF7) were greater than 20 µM, greater than 10 µM and 2.35 µM, respectively.
In the case of `COc1cc(-c2ncoc2-c2cc(Br)c(SC)c(OC)c2)cc(OC)c1OC`, the IC50 is greater than 20 µM in the experiment on SK-OV-3; greater than 20 µM with HeLa; 16.7 µM with HaCaT; 17.9 µM with MDA-MB-231; greater than 20 µM in [1]; greater than 20 µM in the experiment on A-431. Besides, the IC50 in the experiment on A549 is greater than 20 µM; in experiment [2], greater than 10 µM; in the experiment with MCF7, 1.42 µM.
With `COc1ccc(-c2ocnc2-c2cc(OC)c(OC)c(OC)c2)cc1S`, the IC50 with SK-OV-3 was 3.18 µM; in the experiment with HeLa, 4.44 µM; in the experiment on HaCaT, 1.28 µM; in the experiment on MDA-MB-231 it was 2.87 µM; in experiment [1] it was greater than 20 µM; in the experiment on A-431, 1.22 µM. The results for the IC50 (in the experiment on A549; in [2]; with MCF7) were greater than 20 µM, 2.97 µM and 2.11 µM, respectively.
Consider `COc1cc(-c2c(-c3cc(Br)c(OC)c(OC)c3)ncn2C)ccc1SC`, for which the 50% inhibitory concentration (IC50) with SK-OV-3 is greater than 20 µM; with HeLa, greater than 20 µM; in the experiment with HaCaT, greater than 20 µM; in the experiment on MDA-MB-231, 15.5 µM; in experiment [1] it was 19.3 µM; in the experiment with A-431 it was 13.6 µM. In addition, the values for the IC50 (in the experiment with A549; in [2]; with MCF7) were greater than 20 µM, greater than 10 µM and 2.2 µM, respectively.
For the molecule `COc1ccc(-c2ocnc2-c2cc(Br)c(OC)c(OC)c2)cc1OC`, the IC50 in the experiment on SK-OV-3 was 0.26 µM; with HeLa it was 0.07 µM; in the experiment with HaCaT it was 10.1 µM; in the experiment on MDA-MB-231, 7.83 µM; in experiment [1], greater than 20 µM; in the experiment with A-431, 12.3 µM. For the same molecule, the IC50 in the experiment with A549 stood at 0.5 µM; in experiment [2] it was 4.8 µM; with MCF7, 6.1 µM.
With `COc1cc(-c2ocnc2-c2cc(OC)c(OC)c(OC)c2)ccc1SC`, the IC50 is 1.48 µM in the experiment with SK-OV-3; 0.645 µM with HeLa; 0.43 µM in the experiment with HaCaT; 0.85 µM in the experiment on MDA-MB-231; greater than 20 µM in experiment [1]; 0.43 µM in the experiment on A-431. The IC50 with A549 was greater than 20 µM; in [2] it was 1.62 µM; with MCF7, 0.6 µM.
